Assay: Toxicity liver stage against HepG2, at 10uM
Type: cell-based
Parameters: test concentration 10 uM, cell line HepG2-A16-CD81EGFP
Settings: human, HepG2-A16-CD81EGFP cells; read-out: INHIBITION
Summary of the method: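 Uninfected HepG2-A16-CD81EGFP cells, 3 × 10^3 per well, 1536-well, plated on prespotted compound at 10 μM final, parasite-free screening media added to match infected plates; puromycin 10 μM positive, DMSO 0.5% negative; run in parallel with 48 h PbLuc assay at 37 °C, 5% CO2; viability by CellTiter-Glo luminescence, normalized to controls.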

SMILES	cytotoxicity at 10 µM [%]
COc1cc(N2C[C@@H]3COC[C@]3(COCc3ccccn3)C2)ncn1	-73.2
Cn1cccc1-c1cc(C(=O)N2CCCC2c2ccc(C(N)=O)s2)[nH]n1 (stereo not given)	-1.33
O=S(=O)(NCCc1c[nH]c2cc(F)ccc12)C1CCOC1 (stereo not given)	8.57
CC1COc2ccccc2N1C(=O)c1cscn1 (stereo not given)	11.5
N#Cc1cccnc1N1CCCN(CC(=O)N2CCNC(=O)C2)CC1	4.07
CCCn1nc(-c2nc(Cc3ccc(OC)cc3)no2)ccc1=O	0.0197
CC(=O)NCCc1cn(-c2cc(F)ccc2C)cn1	-1.47
CCOCc1nc(-c2cccc(OC)c2OC)n(C2CCN(C)CC2)n1	-1.76
COc1ccccc1C(=O)NCCCN1CCCC1C(=O)N(C)C (stereo not given)	-2.94
Cc1nc2[nH]cnc(Nc3cc(C)n(C)n3)c-2n1	6.69
O=C1[C@H]2CN(Cc3ccncc3)C[C@H]2CN1c1cncnc1	-0.748
Cc1cnn(CC2CN(CC(=O)NCc3ccc(C)s3)CCO2)c1 (stereo not given)	0.742
CCn1c(CN2CCCC2)nnc1C1CCN(S(=O)(=O)CC)CC1	-4.92
Cn1cnc2c1CCN(Cc1ccc(Cl)c3cccnc13)C2	10.6
CN(Cc1ccsc1)Cc1nc(-c2ccncc2)no1	1.93
CCCN(CC(F)F)c1cc(COC)nc2ncnn12	-3.22
O=C(C1CC=CC1)N1CC[C@@H]2O[C@H](COCC3CCOCC3)CC[C@@H]21	-0.0499
O=c1cc(Cn2cncn2)nc2n1CCCN(CCN1CCCC1)C2	2.78
CC(C)c1nc(-c2ccc(=O)[nH]n2)n(-c2ccc3c(c2)OCO3)n1	6.46
Cc1nnc2n1CCN(c1nc3ccccc3o1)C2	3.51
Cc1ccc(F)cc1-c1ccc(N)nc1	-143
CO[C@@H]1CCC[C@@H](N(C)C(=O)c2cn3cc(C)ccc3n2)[C@H]1O	0.829
Cc1nc(C(C)C)sc1C(=O)N1CCC(C(N)=O)CC1	1.68

SMILES	cytotoxicity at 10 µM [%]
CCN(CC)Cc1nnc2sc(C(C)Oc3ccccc3)nn12 (stereo not given)	8.35
CN(Cc1cc(C2CC2)on1)C(=O)CN1C(=O)OC(C)(C)C1=O	-127
COc1ccc(CN2CCN(Cc3nccn3C)C(C)C2)cc1F (stereo not given)	2.42
CCS(=O)(=O)Nc1ccc2c(c1)C1(CCOCC1)CN2C	-107
CCN1CCN(S(=O)(=O)N2CCCC2)[C@H]2CS(=O)(=O)C[C@H]21	-4.14
COCCN1CCCC12CCCN(c1ncccn1)C2 (stereo not given)	-6.9
COc1c(CNC2CCN(CC(=O)NC3CC3)CC2)c(C)nn1C	7.76
CC(NC(=O)NCCCc1n[nH]c(N)c1C#N)c1ccc(F)c(F)c1 (stereo not given)	-10.2
O=C(Nc1nc2c(s1)CN(S(=O)(=O)C1CC1)CC2)Nc1ccccc1F	-1.34
CCN1C(=O)CCC12CCCN(S(=O)(=O)c1cccc(C)c1)CC2 (stereo not given)	-4.54
O=C(O)c1ccc2c(CN3CCCC3)c[nH]c2c1	-2.09
O=C(c1cccnc1)C1CCCN(c2nnc(C3CC3)o2)C1 (stereo not given)	6.59
CN(CCc1ncnn1-c1ccccc1Cl)C1CCS(=O)(=O)C1 (stereo not given)	9.53
CCN1C[C@@H]2CN(C(=O)C3CC=CC3)C[C@@H]2C1=O	2.35
CCc1n[nH]c(C2CN(CCCOc3cccc(C)c3)CCO2)n1 (stereo not given)	-15
CC(C)c1ccc(/C=C/CC(=O)NC2CCN(C(N)=O)CC2)cc1	7.1
OC(COc1ccc(F)cc1)CN1CCC(c2ccn[nH]2)CC1 (stereo not given)	0.923
CC(C)n1nnnc1-c1ccc(NC(=O)C(C)(C)C#N)cc1F	-7.36
c1cncc(OC[C@@H]2CCC[C@@]23CNCCO3)c1	10.5
Cc1cc(CC(=O)NCC(O)COc2ccc(F)c(F)c2)no1 (stereo not given)	-5.03
Cc1nc(CN2CCCn3nc(CNC(=O)C4CCC4)cc3C2)co1	3.26
O=C(NCCn1ccc(-c2ccncc2)n1)c1ccc2c(c1)OCO2	6.03
